Laboratory results published in ChEMBL document CHEMBL2375232, “4-Amino-2-arylamino-5-indoloyl/cinnamoythiazoles, analogs of topsentin-class of marine alkaloids, induce apoptosis in HeLa cells” (Eur J Med Chem, 2013).
Active and inactive are the calls of the source. The calls are words filed in the database; no cut-off is given here.

Legend:
HeLa [1] = assay: Cell cycle arrest in human HeLa cells assessed as accumulation at S phase after 24 hrs by flow cytometry analysis (reference value: 4.5 +/- 0.2%); type: functional
HeLa [2] = assay: Cell cycle arrest in human HeLa cells assessed as accumulation at G2/M phase after 24 hrs by flow cytometry analysis (reference value: 13.2 +/- 0.48%); type: functional
HeLa [3] = assay: Cell cycle arrest in human HeLa cells assessed as accumulation at G0/G1 phase after 24 hrs by flow cytometry analysis (reference value: 80.7 +/- 0.47%); type: functional
HeLa [4] = assay: Cell cycle arrest in human HeLa cells assessed as accumulation at sub-G0 phase after 24 hrs by flow cytometry analysis (reference value: 1.2 +/- 0.29%); type: functional
HeLa [5] = assay: Induction of apoptosis in human HeLa cells assessed as nuclear condensation using DAPI staining at IC50 after 48 hrs by fluorescence microscopic analysis; type: functional, cell-based
Procedure, shortened: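 They were PBS-washed, stained with DAPI (1 µg/mL in methanol) for 10 min at 37 °C and imaged by fluorescence microscopy. Condensed chromatin or fragmented nuclei scored as apoptotic; three independent experiments.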

HeLa [6] = assay: Induction of apoptosis in human HeLa cells using acridine orange/ethidium bromide staining at IC50 after 48 hrs by fluorescence microscopic analysis; type: functional, cell-based
Procedure, shortened: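 HeLa cells seeded at 75000/well in 24-well plates, treated at IC50 for 48 h, PBS-washed and stained with acridine orange/ethidium bromide mixture (each 100 µg/mL) for 30 min at 37 °C. Apoptotic morphology assessed by fluorescence microscopy; three independent experiments in duplicate.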

HeLa [7] = assay: Cytotoxicity against human HeLa cells after 48 hrs by alamar blue assay; type: functional, cell-based
Procedure, shortened: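 Alamar blue (resazurin) viability assay. HeLa cells seeded at 5000 cells/well, treated 24 h later with a range of concentrations for 48 h. Alamar blue (0.2 mg/mL) was then added for 2–4 h and absorbance read at 570 and 595 nm. Survival is percent of untreated control; IC50 taken from the concentration–response curves; three experiments in triplicate.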

HeLa [8] = assay: Induction of apoptosis in human HeLa cells assessed as activation of caspase 8 after 48 hrs by fluorescence assay relative to control; type: functional
Procedure, shortened: (§1)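 Fluorogenic substrate assay. 1×10⁶ HeLa cells treated 48 h, lysed in Tris/phosphate buffer pH 7.5 with 1% Triton X-100. Lysate incubated 1 h at 37 °C in PIPES assay buffer pH 7.2 (DTT, EDTA, CHAPS, sucrose) with Ac-DEVD-AFC (caspase 3), Ac-IETD-AFC (caspase 8) or Ac-LEHD-AFC (caspase 9). AFC read at excitation 400 nm, emission 480–520 nm; fold RFU over untreated control; mean ± SD of three experiments.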

HeLa [9] = assay: Inhibition of TNFalpha-induced NFkappaB activation (unknown origin) expressed in human HeLa cells at IC50 treated 24 hrs before TNFalpha challenge measured after 5 hrs by luciferase reporter gene assay; type: cell-based
HeLa [10] = assay: Induction of apoptosis in human HeLa cells assessed as activation of caspase 9 after 48 hrs by fluorescence assay relative to control; type: functional; procedure, shortened: as §1
HeLa [11] = assay: Induction of apoptosis in human HeLa cells assessed as activation of caspase 3 after 48 hrs by fluorescence assay relative to control; type: functional; procedure, shortened: as §1
HeLa [12] = assay: Induction of apoptosis in human HeLa cells assessed as loss of mitochondrial membrane potential using JC-1 staining after 48 hrs by fluorescence microscopic analysis; type: functional, cell-based
Procedure, shortened: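 Treated cells (48 h, 24-well plates) were given JC-1 diluted in medium and incubated 10 min at 37 °C (or 15 min at RT), washed twice in PBS and viewed by fluorescence microscopy. Orange/red fluorescence marks intact membrane potential; green marks its loss. Confirmed in three independent experiments.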

HeLa [13] = assay: Cell cycle arrest in human HeLa cells assessed as accumulation at G2/M phase after 48 hrs by flow cytometry analysis (reference value: 16.6 +/- 0.16%); type: functional
HeLa [14] = assay: Cell cycle arrest in human HeLa cells assessed as accumulation at S phase after 48 hrs by flow cytometry analysis (reference value: 7.2 +/- 0.77%); type: functional
HeLa [15] = assay: Cell cycle arrest in human HeLa cells assessed as accumulation at G0/G1 phase after 48 hrs by flow cytometry analysis (reference value: 73.1 +/- 1.02%); type: functional
HeLa [16] = assay: Cell cycle arrest in human HeLa cells assessed as accumulation at sub-G0 phase after 48 hrs by flow cytometry analysis (reference value: 2.3 +/- 0.37%); type: functional

COc1ccc(Nc2nc(Nc3ccc(Cl)cc3)c(C(=O)c3c[nH]c4ccccc34)s2)cc1
Activity (HeLa [1]): 10.19% | Activity (HeLa [2]): 17.51% | Activity (HeLa [3]): 59.13% | Activity (HeLa [4]): 13.17% | Activity (HeLa [5]): Active | Activity (HeLa [6]): Active | IC50 (HeLa [7]): 20 µM | fold change (FC) (HeLa [8]): 1.54 | inhibition (HeLa [9]): 72% | fold change (FC) (HeLa [10]): 4.4 | fold change (FC) (HeLa [11]): 2.4 | Activity (HeLa [12]): Active | Activity (HeLa [13]): 9.78% | Activity (HeLa [14]): 7.69% | Activity (HeLa [15]): 38.53% | Activity (HeLa [16]): 42.37%

COc1ccc(Nc2nc(N)c(C(=O)c3c[nH]c4ccccc34)s2)cc1
Activity (HeLa [1]): 4.2% | Activity (HeLa [2]): 35.3% | Activity (HeLa [3]): 43.2% | Activity (HeLa [4]): 16.7% | Activity (HeLa [5]): Active | Activity (HeLa [6]): Active | IC50 (HeLa [7]): 1 µM | fold change (FC) (HeLa [8]): 1.1 | inhibition (HeLa [9]): 34% | fold change (FC) (HeLa [10]): 1.6 | fold change (FC) (HeLa [11]): 2.8 | Activity (HeLa [12]): Active | Activity (HeLa [13]): 12.5% | Activity (HeLa [14]): 7.8% | Activity (HeLa [15]): 24% | Activity (HeLa [16]): 49%

COc1cc(/C=C/C(=O)CC(=O)/C=C/c2ccc(O)c(OC)c2)ccc1O [CURCUMIN]
fold change (FC) (HeLa [8]): 1.4 | inhibition (HeLa [9]): 79% | fold change (FC) (HeLa [10]): 1.7 | fold change (FC) (HeLa [11]): 2.1 | Activity (HeLa [12]): Active

Nc1nc(Nc2ccc(Cl)cc2)sc1C(=O)c1c[nH]c2ccccc12
Activity (HeLa [1]): 8.12% | Activity (HeLa [2]): 11.8% | Activity (HeLa [3]): 56.34% | Activity (HeLa [4]): 23.74% | Activity (HeLa [5]): Active | Activity (HeLa [6]): Active | IC50 (HeLa [7]): 45 µM | fold change (FC) (HeLa [8]): 0.96 | inhibition (HeLa [9]): 80% | fold change (FC) (HeLa [10]): 2.5 | fold change (FC) (HeLa [11]): 2.5 | Activity (HeLa [12]): Active | Activity (HeLa [13]): 21.56% | Activity (HeLa [14]): 8.95% | Activity (HeLa [15]): 13.75% | Activity (HeLa [16]): 55.33%

COc1ccc(/C=C/C(=O)c2sc(Nc3ccc(Cl)cc3)nc2N)cc1O
Activity (HeLa [1]): 6.8% | Activity (HeLa [2]): 51.4% | Activity (HeLa [3]): 15.37% | Activity (HeLa [4]): 25.8% | Activity (HeLa [5]): Active | Activity (HeLa [6]): Active | IC50 (HeLa [7]): 30 µM | fold change (FC) (HeLa [8]): 1.2 | inhibition (HeLa [9]): 56% | fold change (FC) (HeLa [10]): 2.6 | fold change (FC) (HeLa [11]): 2.2 | Activity (HeLa [12]): Active | Activity (HeLa [13]): 35.8% | Activity (HeLa [14]): 9% | Activity (HeLa [15]): 15% | Activity (HeLa [16]): 35%

COc1cc(/C=C/C(=O)c2sc(Nc3ccc(Cl)cc3)nc2N)ccc1O
Activity (HeLa [1]): 4.4% | Activity (HeLa [2]): 27.2% | Activity (HeLa [3]): 64.7% | Activity (HeLa [4]): 3.4% | Activity (HeLa [5]): Active | Activity (HeLa [6]): Active | IC50 (HeLa [7]): 60 µM | fold change (FC) (HeLa [8]): 0.9 | inhibition (HeLa [9]): 87% | fold change (FC) (HeLa [10]): 2.3 | fold change (FC) (HeLa [11]): 1.5 | Activity (HeLa [12]): Active | Activity (HeLa [13]): 28.2% | Activity (HeLa [14]): 14.2% | Activity (HeLa [15]): 38% | Activity (HeLa [16]): 16.7%
